Test results reported in ChEMBL document CHEMBL1125399, “Perfluorocarbon-based antidiabetic agents” (1992).

Key:
Mus musculus [1] = species: Mus musculus; test: Percent plasma glucose concentration of drug treated mice (ob/ob) relative to vehicle control animals; format: functional
How it was run: (§1)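 Female ob/ob mice, 10 weeks old, fed ad libitum, in groups of 7–11. Dosed po once daily for 4 days in 0.5% methyl cellulose vehicle. Decapitated the next morning; 0.1 mL blood into saline with Trasylol and EDTA; plasma glucose by autoanalyzer. Reciprocal-transformed (y = 160/x) harmonic mean given as % of vehicle. Bonferroni-adjusted comparisons.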

Mus musculus [2] = test: Percent plasma glucose concentration of drug treated mice (ob/ob) relative to vehicle control animals following 75 mg/kg administration.; format: functional; how it was run: as §1

Compound	Activity (Mus musculus [1]) [%]	Activity (Mus musculus [2]) [%]
O=C(Nc1ccc(CCCCc2nn[nH]n2)cc1)C(F)(F)C(F)(F)C(F)(F)C(F)(F)C(F)(F)C(F)(F)C(F)(F)F	73	–
O=C(Nc1ccc(CCc2nn[nH]n2)cc1)C(F)(F)C(F)(F)C(F)(F)C(F)(F)C(F)(F)C(F)(F)C(F)(F)F	119	–
O=C(Nc1cccc2ncccc12)C(F)(F)C(F)(F)C(F)(F)C(F)(F)C(F)(F)C(F)(F)C(F)(F)F	64	–
O=C(Nc1ccccc1)C(F)(F)C(F)(F)C(F)(F)C(F)(F)C(F)(F)C(F)(F)C(F)(F)F	74	–
CCOC(=O)C(F)(F)C(F)(F)C(F)(F)C(F)(F)C(F)(F)C(F)(F)C(F)(F)F	72	–
O=C(O)C(F)(F)C(F)(F)C(F)(F)C(F)(F)C(F)(F)C(F)(F)F	–	107
CCCCCCCCCCCCCCCCCC(=O)Nc1ccc(Cc2nn[nH]n2)cc1	108	–
O=C(O)C(F)(F)C(F)(F)C(F)(F)C(F)(F)C(F)(F)C(F)(F)C(F)(F)F	60	–
O=C(Nc1ccc(Cc2nn[nH]n2)cc1)c1ccc(C(F)(F)F)cc1	–	130
O=C(O)C(F)(F)C(F)(F)C(F)(F)C(F)(F)F	–	133
O=C(Nc1ccc(Cc2nnn[nH]2)cc1)C(F)(F)C(F)(F)C(F)(F)C(F)(F)C(F)(F)C(F)(F)C(F)(F)C(F)(F)C(F)(F)C(F)F	62	–
CCCCNC(=O)C(F)(F)C(F)(F)C(F)(F)C(F)(F)C(F)(F)C(F)(F)C(F)(F)F	–	70
COc1ccc2c(c1)CCCN2C(=O)C(F)(F)C(F)(F)C(F)(F)C(F)(F)C(F)(F)C(F)(F)C(F)(F)F	132	–
CCCCCCCCC(=O)NCCCCCc1nnn[nH]1	100	–
O=C(Nc1ccc(Cc2nnn[nH]2)cc1)C(F)(F)C(F)(F)C(F)(F)C(F)(F)C(F)(F)C(F)(F)F	93	–
O=C(Nc1cccnc1)C(F)(F)C(F)(F)C(F)(F)C(F)(F)C(F)(F)C(F)(F)C(F)(F)F	74	–
O=C(N1CCCc2ccccc21)C(F)(F)C(F)(F)C(F)(F)C(F)(F)C(F)(F)C(F)(F)C(F)(F)F	115	–
O=C(NCCCCCc1nnn[nH]1)C(F)(F)C(F)(F)C(F)(F)F	91	–
O=C(Nc1ccccn1)C(F)(F)C(F)(F)C(F)(F)C(F)(F)C(F)(F)C(F)(F)C(F)(F)F	56	–
O=C(N1CCc2ccccc2C1)C(F)(F)C(F)(F)C(F)(F)C(F)(F)C(F)(F)C(F)(F)C(F)(F)F	87	–
O=C(Nc1ccc(CCCc2nn[nH]n2)cc1)C(F)(F)C(F)(F)C(F)(F)F	72	–
NCC(F)(F)C(F)(F)C(F)(F)C(F)(F)C(F)(F)C(F)(F)C(F)(F)F	84	–
O=C(NCCCCCc1nn[nH]n1)C(F)(F)C(F)(F)C(F)(F)C(F)(F)C(F)(F)C(F)(F)C(F)(F)F	54	–
OC(c1ccccc1)C(F)(F)C(F)(F)C(F)(F)C(F)(F)C(F)(F)C(F)(F)C(F)(F)C(F)(F)F (stereo unspecified)	–	64
O=C(Nc1ccc(Cc2nnn[nH]2)cc1)C(F)(F)C(F)(F)C(F)(F)C(F)(F)C(F)(F)C(F)(F)C(F)(F)C(F)F	65	–
O=C(NCC(F)(F)C(F)(F)C(F)(F)F)c1ccc(Cc2nn[nH]n2)cc1	90	–

Compound	Activity (Mus musculus [1]) [%]	Activity (Mus musculus [2]) [%]
O=C(Nc1ccc(CCc2nn[nH]n2)cc1)C(F)(F)C(F)(F)C(F)(F)F	76	–
Cc1csc(=N)n1C(=O)C(F)(F)C(F)(F)C(F)(F)C(F)(F)C(F)(F)C(F)(F)C(F)(F)F	94	–
O=C(N1CCN(c2ccccn2)CC1)C(F)(F)C(F)(F)C(F)(F)C(F)(F)C(F)(F)C(F)(F)C(F)(F)F	76	–
O=C(Nc1ncccn1)C(F)(F)C(F)(F)C(F)(F)C(F)(F)C(F)(F)C(F)(F)C(F)(F)F	49	–
O=C(Nc1cccc(Cc2nn[nH]n2)c1)C(F)(F)C(F)(F)C(F)(F)C(F)(F)C(F)(F)C(F)(F)C(F)(F)F	60	–
O=C(NO)C(F)(F)C(F)(F)C(F)(F)C(F)(F)C(F)(F)C(F)(F)C(F)(F)F	52	–
CCCC(=O)Nc1ccc(Cc2nn[nH]n2)cc1	–	108
N#CCc1ccc(NC(=O)C(F)(F)C(F)(F)C(F)(F)C(F)(F)C(F)(F)C(F)(F)C(F)(F)F)cc1	–	69
O=C(NCc1ccccc1)C(F)(F)C(F)(F)C(F)(F)C(F)(F)C(F)(F)C(F)(F)C(F)(F)F	106	–
Cc1ccc(NC(=O)C(F)(F)C(F)(F)C(F)(F)C(F)(F)C(F)(F)C(F)(F)C(F)(F)F)cc1	–	58
O=C(CCC(F)(F)F)Nc1ccc(Cc2nn[nH]n2)cc1	–	104
FC(F)C(F)(F)C(F)(F)C(F)(F)C(F)(F)C(F)(F)C(F)(F)F	–	90
O=C(Nc1ccc(Cc2nn[nH]n2)cc1)C(F)(F)C(F)(F)C(F)(F)F	96	–
O=C(NCCCCCc1nn[nH]n1)C(F)(F)C(F)(F)C(F)(F)C(F)(F)C(F)(F)C(F)(F)C(F)(F)C(F)(F)F	57	–
O=C(Nc1cccc(Cc2nn[n-]n2)c1)C(F)(F)C(F)(F)C(F)(F)F.[Na+]	71	–
O=C(NCCCCCc1nn[n-]n1)C(F)(F)C(F)(F)C(F)(F)C(F)(F)C(F)(F)C(F)(F)C(F)(F)C(F)(F)F.[Na+]	62	–
O=C(NCCCCCc1nn[n-]n1)C(F)(F)C(F)(F)C(F)(F)C(F)(F)C(F)(F)C(F)(F)C(F)(F)F.[Na+]	48	–
O=C(Nc1ccc(Cc2nn[n-]n2)cc1)C(F)(F)C(F)(F)C(F)(F)C(F)(F)C(F)(F)C(F)(F)C(F)(F)F.[Na+]	55	–
O=C(Nc1ccccc1Cc1nn[n-]n1)C(F)(F)C(F)(F)C(F)(F)F.[Na+]	84	–
CN(C(=O)C(F)(F)C(F)(F)C(F)(F)C(F)(F)C(F)(F)C(F)(F)C(F)(F)F)c1ccc(Cc2nnn(C)n2)cc1	70	–
COC(=O)NCC(F)(F)C(F)(F)C(F)(F)C(F)(F)C(F)(F)C(F)(F)C(F)(F)F	–	57
O=C(Nc1ccc(Cc2nn[nH]n2)cc1)c1cc(C(F)(F)F)cc(C(F)(F)F)c1	82	–
O=C(Nc1ccc(F)cc1)C(F)(F)C(F)(F)C(F)(F)C(F)(F)C(F)(F)C(F)(F)C(F)(F)F	91	–
O=C(Nc1ccc(Cc2nnn[nH]2)cc1)C(F)(F)C(F)(F)F	86	–
O=C(NCCc1ccccn1)C(F)(F)C(F)(F)C(F)(F)C(F)(F)C(F)(F)C(F)(F)C(F)(F)F	63	–
FC(F)(F)C(F)(F)C(F)(F)CNc1ccc(Cc2nn[nH]n2)cc1	–	99

Compound	Activity (Mus musculus [1]) [%]	Activity (Mus musculus [2]) [%]
O=C(NCCc1nnn[nH]1)C(F)(F)C(F)(F)C(F)(F)C(F)(F)C(F)(F)C(F)(F)C(F)(F)C(F)(F)F	65	–
O=C(O)C(F)(F)C(F)(F)C(F)(F)F	101	–
O=C(NCCCCCc1nnn[nH]1)C(F)(F)F	95	–
NC(=O)C(F)(F)C(F)(F)C(F)(F)C(F)(F)C(F)(F)C(F)(F)C(F)(F)F	65	–
O=C(Nc1ccc(Cc2nnn[nH]2)cc1)C(F)(F)C(F)(F)C(F)(F)C(F)(F)C(F)(F)C(F)(F)C(F)(F)C(F)(F)C(F)(F)F	71	–
O=C(Nc1ccccc1Cc1nn[nH]n1)C(F)(F)C(F)(F)C(F)(F)F	91	–
O=C(Nc1ccc(-c2nn[nH]n2)cc1)C(F)(F)C(F)(F)C(F)(F)C(F)(F)C(F)(F)C(F)(F)C(F)(F)F	82	–
O=C(Nc1ccc(-c2nn[nH]n2)cc1)C(F)(F)C(F)(F)C(F)(F)F	–	75
O=C(Nc1ccccc1O)C(F)(F)C(F)(F)C(F)(F)C(F)(F)C(F)(F)C(F)(F)C(F)(F)F	85	–
O=C(NCC(F)(F)C(F)(F)C(F)(F)F)c1cccc(Cc2nn[nH]n2)c1	93	–
O=C(Nc1ccc(Cc2nnn[nH]2)cc1)C(F)(F)C(F)(F)C(F)(F)C(F)(F)C(F)(F)C(F)(F)C(F)(F)C(F)(F)F	63	–
O=C(Nc1ccc(CCCc2nn[nH]n2)cc1)C(F)(F)C(F)(F)C(F)(F)C(F)(F)C(F)(F)C(F)(F)C(F)(F)F	63	–
O=C(Nc1ccccc1Cc1nn[nH]n1)C(F)(F)C(F)(F)C(F)(F)C(F)(F)C(F)(F)C(F)(F)C(F)(F)F	66	–
O=C(N(Cc1ccccc1)c1cccc(Cc2nn[nH]n2)c1)C(F)(F)C(F)(F)C(F)(F)F	78	–
O=C(Nc1ccc(Cc2nnn[nH]2)cc1)C(F)(F)F	104	–
OCC(F)(F)C(F)(F)C(F)(F)C(F)(F)C(F)(F)C(F)(F)C(F)F	67	–
O=C(Nc1ccc(Cc2nnn[nH]2)cc1)C(F)(F)C(F)(F)C(F)(F)C(F)(F)F	92	–
O=C(Nc1ccc(Cc2nn[nH]n2)cc1)c1c(F)c(F)c(F)c(F)c1F	75	–
O=C(Nc1nn[nH]n1)C(F)(F)C(F)(F)C(F)(F)C(F)(F)C(F)(F)C(F)(F)C(F)(F)F	64	–
O=C(Nc1cccc(Cc2nn[nH]n2)c1)C(F)(F)C(F)(F)C(F)(F)F	86	–
O=C(O)C(F)(F)C(F)(F)C(F)(F)C(F)(F)C(F)(F)C(F)(F)C(F)(F)C(F)(F)F	–	124
O=C(Nc1ccc(Cc2nnnn2Cc2ccccc2)cc1)C(F)(F)C(F)(F)C(F)(F)C(F)(F)C(F)(F)C(F)(F)C(F)(F)F	82	–
CC1(COc2ccc(CC3SC(=O)NC3=O)cc2)CCCCC1 (stereo unspecified) [CIGLITAZONE]	70	–
CCNS(=O)(=O)C(F)(F)C(F)(F)C(F)(F)C(F)(F)C(F)(F)C(F)(F)C(F)(F)C(F)(F)F [SULFLURAMID]	90	–
